Data published in ChEMBL document CHEMBL1914440, “Discovery of potent, selective, and orally bioavailable alkynylphenoxyacetic acid CRTH2 (DP2) receptor antagonists for the treatment of allergic inflammatory diseases” (J Med Chem, 2011).
Blank lines part the entries; values can stand above or below the compound they belong to.

What was measured:
[1] = Percentage unbound in mouse plasma; format: ADME, cell-free
[2] = target: T1, Prostaglandin D2 receptor 2 (Homo sapiens, UniProt Q9Y5Y4); assay: Displacement of [3H]PGD2 from human CRTH2 expressed in chinese hamster CHO cells by liquid scintillation counting; format: cell-based
T1 sequence (Q9Y5Y4 whole entry): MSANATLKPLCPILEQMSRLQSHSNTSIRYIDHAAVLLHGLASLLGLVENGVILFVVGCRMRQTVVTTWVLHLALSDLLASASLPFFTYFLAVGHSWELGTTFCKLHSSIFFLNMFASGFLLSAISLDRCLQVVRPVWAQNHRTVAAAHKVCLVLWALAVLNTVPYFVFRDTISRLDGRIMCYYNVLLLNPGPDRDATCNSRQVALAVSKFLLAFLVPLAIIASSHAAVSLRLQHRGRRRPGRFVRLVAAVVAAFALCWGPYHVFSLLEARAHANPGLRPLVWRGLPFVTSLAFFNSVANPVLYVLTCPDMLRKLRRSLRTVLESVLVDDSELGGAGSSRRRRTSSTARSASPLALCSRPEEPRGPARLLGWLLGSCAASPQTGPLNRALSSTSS
How it was run: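 Scintillation proximity competition assay: 2–5 μg human CRTH2 cell membranes, 1.5 nM [3H]PGD2, WGA-SPA beads, 10 mM HEPES/KOH pH 7.4, 10 mM MnCl2, protease inhibitors, 1% DMSO; 90 min, room temperature, shaking. Nonspecific binding defined with 1 μM PGD2. Ki by Cheng–Prusoff, mean of ≥3 independent dose–response experiments.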

[3] = Oral bioavailability in BALB/c mouse at 5 mg/kg by LC/MS/MS analysis; format: ADME, organism-based; details: in vivo
How it was run: (§1)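 Mouse PK after a 5 mg/kg oral dose.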

[4] = Clearance in BALB/c mouse at 5 mg/kg, po by LC/MS/MS analysis; format: ADME, organism-based; set-up: dose 5 mg/kg, route oral; details: in vivo
[5] = target: T2, Prostaglandin D2 receptor 2 (Homo sapiens) (UniProt Q9Y5Y4); assay: Partial agonist activity at human CRTH2 expressed in chinese hamster CHO cells by cellular dielectric spectroscopy relative to PGD2; format: functional, cell-based
T2 sequence (whole entry): T1 sequence (Q9Y5Y4 whole entry)
How it was run: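 CHO-CRTH2 cells seeded at 100000/well, grown 24 h at 37 °C, washed into HBSS/10 mM HEPES pH 7.4 with 1% DMSO; impedance recorded. Agonism: compound alone, 25 min read. Antagonism: PGD2 at EC80 added to cell–compound mixture, 25 min read. Run with 0.1% BSA.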

[6] = AUC in BALB/c mouse at 5 mg/kg, po; format: ADME, organism-based; set-up: dose 5 mg/kg, route oral; details: plasma; how it was run: as §1
[7] = Percentage unbound in human plasma; format: ADME, cell-free
[8] = Percentage unbound in rat plasma; format: ADME, cell-free
[9] = Lipophilicity, log D of the compound at pH 7.4; format: physicochemical; details: buffer
[10] = target: T1, Prostaglandin D2 receptor 2; assay: Antagonist activity at human CRTH2 expressed in […] by cellular dielectric spectroscopy in the presence of PGD2 and 0.1% BSA; format: functional, cell-based
How it was run: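 CHO-CRTH2 cells grown in HAM's F12 with 10% FCS and 400 μg/mL Geneticin, seeded at 100000 cells/well, 24 h at 37 °C. Washed in HBSS plus 10 mM HEPES pH 7.4 with 1% DMSO and 0.1% BSA. Compound added, then PGD2 at its EC80.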

[11] = Half life in BALB/c mouse at 0.2 mg/kg, iv by LC/MS/MS analysis; format: ADME, organism-based; set-up: dose 0.2 mg/kg, route intravenous; details: in vivo
[12] = Oral bioavailability in BALB/c mouse at 1 mg/kg by LC/MS/MS analysis; format: ADME, organism-based; details: in vivo
How it was run: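 Oral bioavailability in mouse from a 1 mg/kg po dose given in a cocktail (cassette) experiment.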

[13] = Kinetic solubility of the compound in phosphate buffered saline; format: physicochemical; details: read-out: Kinetic_solubility
[14] = Half life in BALB/c mouse at 1 mg/kg, po by LC/MS/MS analysis; format: ADME, organism-based; set-up: dose 1 mg/kg, route oral; details: in vivo
[15] = Intrinsic clearance in rat liver microsomes assessed per mg of protein at 1 uM by LC/MS/MS analysis; format: ADME, Microsome
[16] = target: T1, Prostaglandin D2 receptor 2; assay: Antagonist activity at human CRTH2 expressed in human CHO cells by cellular dielectric spectroscopy
[17] = target: T3, Prostaglandin D2 receptor 2 (Mus musculus, UniProt Q9Z2J6); assay: Displacement of [3H]PGD2 from mouse CRTH2 expressed in human HEK cells by liquid scintillation counting; format: cell-based, HEK293
T3 sequence (Q9Z2J6 whole entry): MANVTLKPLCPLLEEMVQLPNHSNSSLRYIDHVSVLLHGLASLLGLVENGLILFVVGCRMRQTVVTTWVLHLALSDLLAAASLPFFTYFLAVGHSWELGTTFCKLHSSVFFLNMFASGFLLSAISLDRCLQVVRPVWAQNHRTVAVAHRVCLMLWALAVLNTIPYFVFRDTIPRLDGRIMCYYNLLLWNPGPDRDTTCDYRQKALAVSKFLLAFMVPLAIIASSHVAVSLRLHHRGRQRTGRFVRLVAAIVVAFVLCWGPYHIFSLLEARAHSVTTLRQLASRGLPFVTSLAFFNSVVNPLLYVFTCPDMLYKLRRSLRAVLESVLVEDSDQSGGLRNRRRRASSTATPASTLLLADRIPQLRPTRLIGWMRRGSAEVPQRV
How it was run: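 Mouse CRTH2 cDNA stably expressed in HEK293(EBNA) cells (hygromycin-selected) and membranes made by nitrogen cavitation. SPA competition uses 2–5 μg membranes, 1.5 nM [3H]PGD2, HEPES/KOH pH 7.4 with 10 mM MnCl2, 1% DMSO, 90 min at room temperature. Nonspecific binding defined with 1 μM PGD2. Ki by Cheng–Prusoff, ≥3 independent experiments.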

[18] = Apparent permeability across human Caco2 cells at 1 uM after 2 hrs by LC/MS/MS analysis; format: ADME, cell-based; details: Caco-2
[19] = Clearance in BALB/c mouse at 0.2 mg/kg, iv and 1 mg/kg, po by LC/MS/MS analysis; format: ADME, organism-based; details: in vivo
How it was run: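 Low-dose cassette PK in mouse: 0.2 mg/kg iv and 1 mg/kg po.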

[20] = target: T1, Prostaglandin D2 receptor 2; assay: Displacement of [3H]PGD2 from human CRTH2 expressed in chinese hamster CHO cells by liquid scintillation counting in the presence of 0.1% BSA; format: cell-based
How it was run: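 Scintillation proximity assay on 2–5 μg human CRTH2 membranes with WGA-SPA beads and 1.5 nM [3H]PGD2. Buffer: 10 mM HEPES/KOH pH 7.4, 10 mM MnCl2, protease inhibitors, 1% DMSO, 0.1% BSA. Incubated 90 min at room temperature with shaking. Nonspecific binding defined with 1 μM PGD2. Ki by Cheng–Prusoff, mean of at least three independent dose–response experiments.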

[21] = target: Prostaglandin E2 receptor EP2 subtype (Homo sapiens) (UniProt P43116); assay: Inhibition of EP2 receptor at 10 uM
Sequence of Prostaglandin E2 receptor EP2 subtype (Homo sapiens) (P43116 whole entry): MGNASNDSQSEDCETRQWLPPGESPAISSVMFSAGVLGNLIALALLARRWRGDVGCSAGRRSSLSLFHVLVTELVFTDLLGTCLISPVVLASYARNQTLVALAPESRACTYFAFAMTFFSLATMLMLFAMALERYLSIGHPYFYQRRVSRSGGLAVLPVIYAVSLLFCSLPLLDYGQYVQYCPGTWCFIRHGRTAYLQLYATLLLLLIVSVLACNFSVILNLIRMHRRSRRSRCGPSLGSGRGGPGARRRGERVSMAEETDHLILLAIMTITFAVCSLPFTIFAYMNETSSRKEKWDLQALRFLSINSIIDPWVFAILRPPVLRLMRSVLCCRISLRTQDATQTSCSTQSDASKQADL
How it was run: (§2)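 Selectivity screen: panel of 50 receptor and ion-channel targets, tested at 10 μM; EP2 by binding assay; GABA-gated Cl− channel from rat. Result expressed as % inhibition.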

[22] = Volume of distribution at steady state in BALB/c mouse at 0.2 mg/kg, iv and 1 mg/kg, po by LC/MS/MS analysis; details: in vivo, read-out: Vdss
[23] = Kinetic solubility of the compound in 2% DMSO; format: physicochemical; details: read-out: Kinetic_solubility
Rattus norvegicus = species on record: Rattus norvegicus; assay: Inhibition of rat GABA gated chloride ion channel at 10 uM; how it was run: as §2
[24] = Intrinsic clearance in human liver microsomes assessed per mg of protein at 1 uM by LC/MS/MS analysis; format: ADME, Microsome
Cytochrome P450 2C9 = Cytochrome P450 2C9 (Homo sapiens, UniProt P11712); assay: Inhibition of human recombinant CYP2C9 expressed in baculovirus infected insect cells preincubated for 15 mins measured after 30 mins by luminescence analysis; format: ADME
Sequence of Cytochrome P450 2C9 (P11712 whole entry): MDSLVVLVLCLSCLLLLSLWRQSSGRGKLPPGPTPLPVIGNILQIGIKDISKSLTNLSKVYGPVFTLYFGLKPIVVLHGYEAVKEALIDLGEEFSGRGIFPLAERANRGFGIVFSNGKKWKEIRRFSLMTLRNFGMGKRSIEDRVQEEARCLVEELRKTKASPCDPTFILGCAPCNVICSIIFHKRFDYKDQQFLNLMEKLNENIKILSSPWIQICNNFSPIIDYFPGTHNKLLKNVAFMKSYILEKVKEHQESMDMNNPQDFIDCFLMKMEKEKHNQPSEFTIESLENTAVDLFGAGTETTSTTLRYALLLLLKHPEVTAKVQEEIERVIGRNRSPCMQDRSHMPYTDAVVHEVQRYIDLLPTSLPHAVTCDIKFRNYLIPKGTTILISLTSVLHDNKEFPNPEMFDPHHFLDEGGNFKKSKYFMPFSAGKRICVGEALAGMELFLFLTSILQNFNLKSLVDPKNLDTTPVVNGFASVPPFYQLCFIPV

fraction unbound [1]: 0.054
Ki [2]: 3.3 nM
bioavailability [3]: 24%
CL/F [4]: 6.67 mL/min/kg
Emax [5]: 10%
AUC [6]: 3240 ng·h/mL
fraction unbound [7]: 0.013
fraction unbound [8]: 0.011
SMILES: CS(=O)(=O)c1ccc(F)c(C#Cc2cc(Cl)ccc2OCC(=O)O)c1

logD [9]: 0.5
IC50 [10]: 1200 nM
fraction unbound [1]: < 0.003
Ki [2]: 29 nM
half-life [11]: 18 min
bioavailability [12]: 82%
solubility kinetic [13]: > 200 µM
half-life [14]: 96 min
microsomal CLint at 1 µM [15]: 27 µL/min/mg
IC50 [16]: 114 nM
Ki [17]: 37.4 nM
Papp at 2 h, 1 µM [18]: 18.4 ×10⁻⁶ cm/s
clearance [19]: 16.7 mL/min/kg
IC50 [20]: 29 nM
inhibition [21]: 66%
Vd [22]: 0.3 L/kg
solubility kinetic [23]: > 200 µM
inhibition (Rattus norvegicus): 76%
fraction unbound [7]: < 0.003
microsomal CLint at 1 µM [24]: 12 µL/min/mg
fraction unbound [8]: < 0.003
IC50 (Cytochrome P450 2C9): 1440 nM
SMILES: O=C(O)COc1ccc(Cl)cc1C#Cc1cccc(Cl)c1
